Assay outcomes: PubChem, The Scripps Research Institute Molecular Screening Center
M4 antag – human M4 muscarinic receptor antagonists, primary screen, CHO cells, Fluo-8 calcium fluorescence. CHO-hM4 cells, ACh EC80. 0.73% of 360,000 active. inhibition, % at 3 µM. AID 624125, 2012. Muscarinic acetylcholine receptor M4 (Homo sapiens), P08173;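 active = inhibition above its plate's cutoff, the mean inhibition of sample wells plus 3 SD, cut at about 27% in these data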
M5 antag – human M5 muscarinic receptor antagonists, primary screen, CHO cells, Fluo-8 calcium fluorescence | Muscarinic acetylcholine receptor M5 (Homo sapiens), P08912 | AID 624040, 2012 | 0.59% of 360,000 active | CHO-hM5 cells, ACh EC80 | inhibition, % at 3 µM;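 active = inhibition above a per-plate cutoff, the mean of that plate's test compounds plus 3 SD, cut at about 27% in these data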
Target sequence (P08912 whole entry, looked up): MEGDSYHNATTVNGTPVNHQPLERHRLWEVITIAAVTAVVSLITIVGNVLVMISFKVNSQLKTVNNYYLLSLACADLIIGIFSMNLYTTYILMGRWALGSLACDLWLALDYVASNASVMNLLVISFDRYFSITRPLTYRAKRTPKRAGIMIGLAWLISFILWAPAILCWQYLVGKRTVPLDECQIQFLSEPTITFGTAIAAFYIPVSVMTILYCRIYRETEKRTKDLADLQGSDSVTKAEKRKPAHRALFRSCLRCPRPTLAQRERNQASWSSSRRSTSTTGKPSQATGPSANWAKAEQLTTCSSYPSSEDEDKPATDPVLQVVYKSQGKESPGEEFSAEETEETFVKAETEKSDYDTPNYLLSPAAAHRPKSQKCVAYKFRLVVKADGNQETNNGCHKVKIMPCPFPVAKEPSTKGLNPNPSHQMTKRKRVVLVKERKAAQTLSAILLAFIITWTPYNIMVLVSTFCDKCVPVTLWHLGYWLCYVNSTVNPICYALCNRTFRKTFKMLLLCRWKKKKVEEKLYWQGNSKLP
M4 PAM – human M4 muscarinic receptor positive allosteric modulators, primary screen, CHO-K1 cells, Fluo-8 calcium fluorescence | CHO-K1 hM4/Gqi5, ACh EC20; 0% = ACh EC20, 100% = maximal ACh | activation, % at 3 µM | 0.4% of 360,000 active | AID 624126, 2012;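 active = activation above its plate's cutoff, the mean activation of sample wells plus 3 SD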
M5 ag – human M5 muscarinic receptor agonists, primary screen, CHO-K1 cells, Fluo-8 calcium fluorescence; Muscarinic acetylcholine receptor M5 (Homo sapiens), P08912; CHO-K1 hM5 cells; 0% DMSO wells, 100% maximal acetylcholine response; activation, % at 3 µM; 0.19% of 360,000 active; AID 624037, 2012;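 active = activation above the run's mean over test compounds plus 3 SD, cut at about 23% in these data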;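 also: signal is peak over basal fluorescence ratio across the kinetic read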
CHRM5 PAM – human M5 muscarinic receptor positive allosteric modulators, primary screen, CHO-K1 cells, Fluo-8 calcium fluorescence | CHO-K1 hM5, ACh EC20 PAM; 0% = ACh EC20, 100% = ACh EC100 | AID 624038, 2012 | 0.3% of 360,000 active | activation, % at 3 µM;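 active = activation above the run cutoff, the mean activation of all test compounds plus 3 SD, cut at about 18% in these data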
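Probe or stimulus: acetylcholine, EC20 level; Assay system: human M5 receptor in CHO-K1 cells; Schedule: compound preincubation 140 s before EC20 acetylcholine addition; Technique: intracellular calcium via Fluo-8 fluorescence; Dosing: single-point, 3 µM nominal; Read-out basis: percent activation from peak-over-basal fluorescence ratio, scaled EC20-to-EC100 acetylcholine; Repeats: one well per compound, no replicates.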
M4 ag – human M4 muscarinic receptor agonists, primary screen, CHO-K1 cells, Fluo-8 calcium fluorescence; activation, % at 3 µM; 0.14% of 360,000 active; Muscarinic acetylcholine receptor M4 (Homo sapiens), P08173; CHO-K1 hM4/Gqi5; vehicle 0%, full acetylcholine response 100%;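 active = activation above the run mean over all test wells plus 3 SD, cut at about 32% in these data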;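 also: peak over basal fluorescence ratio per well then scaled between controls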
Hits are given with their value; . = inactive. Most compounds without a hit are left out; they make up all but 1.8% or so of the library.

SMILES	M4 antag	M5 antag	M4 PAM	M5 ag	CHRM5 PAM	M4 ag
COc1ccc(C(=O)n2nc(C)c(Br)c2C)cc1	.	.	.	.	21	.
COc1cccc(N2CCN(C(=O)c3cc(-c4ccccc4)nc4c3cnn4C(C)C)CC2)c1	.	.	.	.	.	.
CCN(CC)c1nc2c(c(=O)n(C)c(=O)n2C)n1CCCc1ccccc1	.	.	.	.	.	.
COc1ccc(C(=O)NCCc2nnc3ccc(SCC(=O)NCCc4ccc(OC)c(OC)c4)nn23)cc1	.	.	.	.	.	.
CCOc1ccc(CCNC(=O)Cn2cccc2C(=O)c2ccccc2)cc1OCC	.	.	.	.	.	.
CC(=O)c1ccc(NC(=S)NCc2ccc(Cl)cc2Cl)cc1	.	29.2	.	.	.	.
Cc1cccc(C)c1N1CCN(C(c2cc3ccccc3o2)c2nnnn2C(C)(C)C)CC1 (centres undefined)	26	.	.	.	.	.
NC(=O)CC(NC(=O)Cc1cccc2ccccc12)c1ccc(NC2CCCC2)c([N+](=O)[O-])c1 (centres undefined)	.	.	.	.	.	.
CCN(CC)C(=O)c1oc2ccc(S(=O)(=O)N3CCCCCC3)cc2c1C	.	.	.	.	.	.
CC1Cc2cc(C3(O)C(=O)c4ccccc4C3=O)ccc2N1 (centres undefined)	31.2	.	.	.	.	.
O=C1NC(=S)N/C1=C\c1ccc(Oc2ccc(C(F)(F)F)cc2[N+](=O)[O-])c(Cl)c1	.	.	.	.	19.4	.
O=C(OCCN1C(=O)c2ccccc2C1=O)c1ccccc1	.	.	.	.	.	.
COc1cccc(C2SCC(=O)N2c2ccc(Cl)cc2)c1OC (centres undefined)	59	28	.	.	.	.
Cn1cc(Cl)c(C(=O)Nc2nccs2)n1	.	.	.	.	.	.
Cn1cc(S(=O)(=O)N2CCc3ccccc32)cc1C(=O)NC(C)(C)C	37.5	41.4	.	.	.	.
S=C(Nc1cc(Cl)cc(Cl)c1)NC1CCN(Cc2ccccc2)CC1	.	28	.	.	.	35
Cc1ccn2cc(CNS(=O)(=O)c3ccc4ccccc4c3)nc2c1	99	.	.	.	.	.
CCN(CC)CCNC(=O)c1ccc(NC(=O)c2cccc(S(=O)(=O)Nc3ccc(C)cc3)c2)cc1	43.5	52.0	.	.	.	.
COc1cc(/C=C2\SC(=S)N(Nc3ccccc3)C2=O)ccc1O	27	29	.	29	.	45
CCOC(=O)N1CCC(N2CCN(C3CCCC3)C(CCO)C2)CC1 (centres undefined)	79.8	.	.	.	.	.
CN(C)C1(CNC(=O)C2CCC(=O)N(CCc3ccc(Cl)cc3)C2)CCCCC1 (centres undefined)	.	.	.	.	.	.
COc1cccc(N2CCN(C(=O)CC(C)(C)CC3=NS(=O)(=O)c4ccccc4N3)CC2)c1	.	27	.	.	.	.
CC(C)(C)NC(=O)CN(Cc1cccs1)C(=O)CNS(=O)(=O)c1ccc(F)cc1	.	.	.	.	.	.
C=CCNC(=O)c1oc2ccc(S(=O)(=O)N3CCC4(CC3)OCCO4)cc2c1C	.	.	.	.	.	.
CN(CC(=O)Nc1ccccc1Cl)C(=O)Cn1cc(C(F)(F)F)cc(Cl)c1=O	.	.	.	.	.	.
SMILES	M4 antag	M5 antag	M4 PAM	M5 ag	CHRM5 PAM	M4 ag
CCOc1ccc(CCN2C(=S)N([C@@H](Cc3ccc(O)cc3)CN3CCC[C@@H]3CN3C(=S)NC[C@@H]3Cc3ccccc3)C[C@@H]2CC(C)C)cc1	.	.	.	.	.	.
O=C1c2ccccc2S(=O)(=O)c2cc(C(=O)N(c3ccccn3)c3ccccn3)ccc21	.	.	.	67.0	.	77.2
COc1ccc(-c2noc(=O)n2Cc2ccccc2F)cc1	.	.	.	.	.	.
COc1ccc(C2/C(=C(/O)c3ccc(S(=O)(=O)N4CCOCC4)cc3)C(=O)C(=O)N2CCN2CCOCC2)cc1 (centres undefined)	.	.	.	.	.	.
O=C(Nc1cccc(C(=O)Nc2ccc(Br)cc2)c1)c1ccccc1	.	30.8	.	.	.	.
CCN(CC)CCNC(=O)Cn1nc(-c2ccc(C)cc2)ccc1=O	.	.	.	.	.	.
Clc1ccccc1OCCNc1nc(NCC2CC2)nc2ccsc12	.	30.0	.	.	.	.
Cc1cc(C)c2c(N)c(C(=O)c3ccccc3)sc2n1	33	.	56	.	.	.
CC1CCCCC12NC(=O)N(CC(=O)Nc1ccccc1-c1ccccc1)C2=O (centres undefined)	.	.	.	.	.	.
O=[N+]([O-])c1cccc(COc2ccc(CN3CCCCC3)cc2)c1	56	.	.	.	.	.
CCOC(=O)c1ccc(NC(=O)C(=O)NCC2(c3ccc(OC)cc3)CCOCC2)cc1	.	.	.	.	.	.
COc1ccccc1C(=O)NCCC(=O)NCc1ccncc1	.	.	.	.	.	.
CN(C)CCCN1c2ccccc2Sc2ccc(C(F)(F)F)cc21	83.2	98.3	.	.	.	.
CCOc1ccc(CCNC(=O)CCNC(=O)c2ccco2)cc1OCC	.	.	19.0	.	.	.
CN(C)C(=O)CSc1nnc2sc3ccccc3n12	.	.	.	.	.	.
CCOC(=O)c1nn(C)c(=S)n(C)c1=O	.	.	.	.	.	.
Cc1ccc(Nc2nc(NCc3ccccc3)nc3ccsc23)c(C)c1	57.5	31.9	.	.	.	38.7
COc1cc(CNCCc2ccc(S(N)(=O)=O)cc2)ccc1OCc1ccc(Cl)cc1	.	.	.	.	.	.
CC(C)(C)OC(=O)NC1CC2CCCC(C1)N2Cc1ccccc1 (centres undefined)	83.5	.	.	.	.	.
COc1cccc(NC(=O)Nc2ccc3nsnc3c2)c1	.	54	.	.	.	.
COc1ccc(NC(=O)c2oc3ccc(S(=O)(=O)N4CCC5(CC4)OCCO5)cc3c2C)cc1	.	.	.	.	.	32.4
NC(=O)C[N+]1(CC#CC(O)(c2ccccc2)c2ccccc2)CCCC1	33	34	.	.	.	.
Cc1ccc(NC(=O)COC(=O)Cn2ccc(C(F)(F)F)n2)cc1Cl	.	.	22	.	.	.
O=C(Nc1ccccc1C(=O)O)c1cccc(NC(=O)c2ccc(Br)o2)c1	.	.	18.4	.	.	.
Cc1sc2ncnc(N3CCC(C(=O)NNC(=O)COc4ccc(Cl)cc4)CC3)c2c1C	.	.	.	.	.	.
COc1ccc(-n2c(C)cc(/C=C3\SC(=S)N(Cc4ccco4)C3=O)c2C)cc1	.	.	.	.	.	.
CCCCc1ccc(S(=O)(=O)NC2CCS(=O)(=O)C2)cc1 (centres undefined)	.	.	.	.	20.7	.
